C8 TRAIL sens = caspase-8 TRAIL sensitization; inhibition (viability loss, TRAIL sensitization), % at 10 µM; hit rate 1% among 360,000; AID 624354; NB7+C8 cells + TRAIL, ATPlite viability luminescence;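 active = compounds causing at least 50% loss of cell viability in the single-dose screen, relative to plate controls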
FLuc inhib CS = inhibits firefly luciferase, flagging false hits in luciferase inhibition screens; P08659; AID 1006; ATPLite firefly luciferase biochemical luminescence, 10 min; hit rate 1.5% among 200,000; inhibition, % at 10 µM;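 active = inhibition above about 50% when tested at 10 µM, limit read from the data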
Target sequence (P08659 whole entry, looked up): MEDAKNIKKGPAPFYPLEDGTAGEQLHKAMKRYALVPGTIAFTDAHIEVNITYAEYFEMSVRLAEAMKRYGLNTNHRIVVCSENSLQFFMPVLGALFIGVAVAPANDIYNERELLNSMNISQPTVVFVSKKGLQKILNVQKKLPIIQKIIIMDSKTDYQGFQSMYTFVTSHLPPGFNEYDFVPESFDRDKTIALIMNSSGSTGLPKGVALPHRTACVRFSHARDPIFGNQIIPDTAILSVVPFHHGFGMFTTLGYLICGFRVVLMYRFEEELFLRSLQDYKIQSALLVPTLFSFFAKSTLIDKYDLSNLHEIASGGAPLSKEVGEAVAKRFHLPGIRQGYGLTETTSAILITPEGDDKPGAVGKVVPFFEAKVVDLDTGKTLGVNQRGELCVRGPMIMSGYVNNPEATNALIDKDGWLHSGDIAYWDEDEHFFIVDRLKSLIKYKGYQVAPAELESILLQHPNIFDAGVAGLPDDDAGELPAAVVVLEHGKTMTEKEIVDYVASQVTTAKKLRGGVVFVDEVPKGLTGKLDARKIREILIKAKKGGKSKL
Wee1 degr inh = blocks degradation of human Wee1 kinase | P30291 | HeLa Luc-Wee1K328M stability, luciferase luminescence; 100% = proteasome inhibitor MG132 effect | reporter increase, % at 5 µM | hit rate 1.2% among 220,000;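 active = activation above the mean of all tested compounds plus 3 SD, set per screening run, cut at about 8.8% in these data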;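 also: cells exposed to compound for 20 h before luminescence read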
FLuc act counter = firefly luciferase counter-screen for stimulation assays; P08659; ATPlite luciferase biochemical, luminescence, 10 min; 0 = ATP-free wells, 1 = DMSO control; 200,000 tested, under 10 active; activation factor at 10 µM;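 active = luciferase activation factor, scaled between plate controls, of at least 2 with compound at 10 µM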
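System: luciferase plus luciferin reagent, cell-free; medium: PBS as buffer for the ATP substrate; dosing: test compounds dosed from 2 mM stocks in 100% DMSO; timing: 10 min post-reagent at room temperature; measured by: luminescence measurement of luciferase light output; evaluation: luciferase activation, seen as luminescence increase over controls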
PPC-1+TRAIL kill = compounds killing PPC-1 cancer cells with TRAIL present (potentiator screen, no TRAIL-free arm). PPC-1 cells + TRAIL, ATPLite viability luminescence. cell killing (% activity), % at 4 µM or 5 µM. hit rate 0.41% among 220,000;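 active = cell killing above 50% in the first pass at 4 µM, then a duplicate retest at 5 µM averaging 50% or more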
PKD1 kinase inh = inhibitors of human PKD1 kinase | Q15139 | PKD1 kinase fluorescence polarization assay | inhibition, % (concentration not given with the values) | hit rate 0.056% among 200,000; in the data active = inhibition above about 50%
Hits are given with their value. Sampled rows, rich in hits. Any-hit rate of the full collection: about 2.2%.

For CCOC(=O)C1C(c2cc(OC)c(O)c(OC)c2)NC(=S)NC1(O)C(F)(F)F (stereo not given) the results were C8 TRAIL sens inactive, FLuc inhib CS inactive, Wee1 degr inh inactive, FLuc act counter inactive, PPC-1+TRAIL kill 53 and PKD1 kinase inh inactive.
For CCc1ccc(-c2cc(C(=O)NCc3ccccn3)c3ccccc3n2)cc1 the results were C8 TRAIL sens 60, FLuc inhib CS 61, Wee1 degr inh inactive, FLuc act counter inactive, PPC-1+TRAIL kill inactive and PKD1 kinase inh inactive.
CC(=O)OCCN1CCN(C(=O)CN2C(=O)NC(c3ccccc3)(c3ccccc3)C2=O)CC1 was read as C8 TRAIL sens inactive.
`COc1ccc(C(=O)Nc2ccc(O)cc2C(=O)O)cc1` gave C8 TRAIL sens inactive, FLuc inhib CS 63, Wee1 degr inh inactive, FLuc act counter inactive, PPC-1+TRAIL kill inactive and PKD1 kinase inh inactive.
For CC(=O)c1ccc(N=Nc2ccc(N(C)C)cc2)cc1 the results were C8 TRAIL sens 78.3, FLuc inhib CS 52.9, Wee1 degr inh inactive, FLuc act counter inactive, PPC-1+TRAIL kill inactive and PKD1 kinase inh inactive.
`Cc1c(-c2ccccn2)c(=O)[nH]n1-c1ccc(F)cc1` gave C8 TRAIL sens inactive, FLuc inhib CS 60.9, Wee1 degr inh inactive, FLuc act counter inactive, PPC-1+TRAIL kill inactive and PKD1 kinase inh inactive.
COCCCNc1nc2nonc2nc1N(C)CC1CCCN1C (stereo not given) was read as C8 TRAIL sens inactive, FLuc inhib CS inactive, Wee1 degr inh inactive, FLuc act counter inactive, PPC-1+TRAIL kill inactive and PKD1 kinase inh inactive.
For CC1(C)CC(NC(=O)COc2ccc3c4c(c(=O)oc3c2)CCCC4)CC(C)(C)N1 the results were C8 TRAIL sens inactive.
Screening COc1ccc(NC(=O)C(=O)N2N=C3CCCCC3C2(O)C(F)(F)F)cc1 (stereo not given) returned C8 TRAIL sens inactive, FLuc inhib CS inactive, Wee1 degr inh inactive, FLuc act counter inactive, PPC-1+TRAIL kill inactive and PKD1 kinase inh inactive.
`Cc1ncsc1C(=O)N1N=C2/C(=C/c3ccccc3)CCCC2C1c1ccccc1` (stereo not given) gave C8 TRAIL sens inactive, FLuc inhib CS inactive, Wee1 degr inh inactive, FLuc act counter inactive, PPC-1+TRAIL kill inactive and PKD1 kinase inh inactive.
`Cn1c(N=NC(=O)c2ccccc2)c(O)c2ccccc21` gave C8 TRAIL sens 60, FLuc inhib CS 86, Wee1 degr inh inactive, FLuc act counter inactive, PPC-1+TRAIL kill inactive and PKD1 kinase inh inactive.
O=C(OCCC12CC3CC(CC(C3)C1)C2)c1ccc(NCc2cc(O)ccc2O)cc1 was read as C8 TRAIL sens 91.7.
For C=CCc1cccc(/C=N/NC(=O)c2ccccc2OC)c1O the results were C8 TRAIL sens inactive, FLuc inhib CS inactive, Wee1 degr inh 8.9, FLuc act counter inactive, PPC-1+TRAIL kill inactive and PKD1 kinase inh inactive.
For Cc1cccc(NC(=O)COc2ccc(Br)cc2/C=N/O)c1 the results were C8 TRAIL sens inactive, FLuc inhib CS inactive, Wee1 degr inh 9.4, FLuc act counter inactive, PPC-1+TRAIL kill inactive and PKD1 kinase inh inactive.
Screening Cc1cccc(NC(=S)NNC(=O)c2csc3c2CCCC3)c1 returned C8 TRAIL sens inactive, FLuc inhib CS 57.0, Wee1 degr inh inactive, FLuc act counter inactive, PPC-1+TRAIL kill inactive and PKD1 kinase inh inactive.
O=C(/C=C/c1cccc(Cl)c1)c1ccc([N+](=O)[O-])o1 was read as C8 TRAIL sens 68.0.
For CCOC(=O)Cc1csc(NC(=S)NC(=O)c2ccccc2)n1 the results were C8 TRAIL sens inactive, FLuc inhib CS inactive, Wee1 degr inh inactive, FLuc act counter inactive, PPC-1+TRAIL kill inactive and PKD1 kinase inh inactive.
`CN(C)c1ccc(N/C=C/C(=O)c2ccco2)cc1` gave C8 TRAIL sens 61.5, FLuc inhib CS 96.0, Wee1 degr inh inactive, FLuc act counter inactive, PPC-1+TRAIL kill inactive and PKD1 kinase inh inactive.
Screening CC1CCCCN1C(=O)C1CCCCN1S(=O)(=O)c1cccc([N+](=O)[O-])c1 (stereo not given) returned C8 TRAIL sens inactive, Wee1 degr inh inactive and PPC-1+TRAIL kill inactive.
For COc1cc(CN(C2CC2)S(=O)(=O)c2ccccc2Br)cc(OC)c1 the results were C8 TRAIL sens inactive.
Screening CN(C(=O)CSc1nncn1C)C1CCCN(Cc2ccccc2F)C1 (stereo not given) returned C8 TRAIL sens inactive.
For COC(=O)[C@]1(Cc2ccccc2)N[C@H](CN(C)S(=O)(=O)c2ccc(C(C)(C)C)cc2)[C@@H]2C(=O)N(C)C(=O)[C@@H]21 the results were C8 TRAIL sens inactive.
For O=C(O/N=C1/CCCc2occc21)c1ccccc1 the results were C8 TRAIL sens inactive, FLuc inhib CS 70, Wee1 degr inh inactive, FLuc act counter inactive, PPC-1+TRAIL kill inactive and PKD1 kinase inh inactive.
For CCCCNC(=O)Nc1nnc(-c2ccc(Cl)cc2)o1 the results were C8 TRAIL sens inactive, FLuc inhib CS inactive, Wee1 degr inh inactive, FLuc act counter inactive, PPC-1+TRAIL kill inactive and PKD1 kinase inh inactive.
`O=C(Nc1sc2c(c1C(=O)O)CCCCC2)c1ccco1` gave C8 TRAIL sens inactive, FLuc inhib CS 74, Wee1 degr inh inactive, FLuc act counter inactive, PPC-1+TRAIL kill inactive and PKD1 kinase inh inactive.
CCN(CC)c1ccc(N=Cc2ccccc2[N+](=O)[O-])cc1 was read as C8 TRAIL sens inactive, FLuc inhib CS 65.6, Wee1 degr inh inactive, FLuc act counter inactive, PPC-1+TRAIL kill 57.4 and PKD1 kinase inh inactive.
For COC(=O)c1cccc2c1-c1ccccc1/C2=N\NC(N)=O the results were C8 TRAIL sens inactive.
`CC(=O)C1=C(O)C(=O)N(c2ccc(C)cc2)C1c1ccc([N+](=O)[O-])cc1` (stereo not given) gave C8 TRAIL sens inactive, FLuc inhib CS inactive, Wee1 degr inh inactive, FLuc act counter inactive, PPC-1+TRAIL kill inactive and PKD1 kinase inh inactive.
For Cc1ccc(CNC(=O)CN(C)S(=O)(=O)c2ccc(F)cc2)cc1 the results were C8 TRAIL sens inactive.
Screening CCOC(=O)CSc1ccc(S(=O)(=O)N2CCC(C)CC2)cc1[N+](=O)[O-] returned C8 TRAIL sens inactive, FLuc inhib CS inactive, Wee1 degr inh inactive, FLuc act counter inactive, PPC-1+TRAIL kill inactive and PKD1 kinase inh inactive.
CCOC(=O)c1ccccc1N/C=C/C(=O)c1cccs1 was read as C8 TRAIL sens inactive, FLuc inhib CS inactive, Wee1 degr inh inactive, FLuc act counter inactive, PPC-1+TRAIL kill inactive and PKD1 kinase inh inactive.
NC[C@H](Cc1ccccc1)NCCCCC1CCCCC1 was read as C8 TRAIL sens inactive.
For COc1ccc2nc(Nc3ccccc3)sc2c1 the results were C8 TRAIL sens 52.4, FLuc inhib CS 77.2, Wee1 degr inh inactive, FLuc act counter inactive, PPC-1+TRAIL kill inactive and PKD1 kinase inh inactive.
`Cc1ccc2cc(C(c3nnnn3C3CCCC3)N(Cc3cccnc3)Cc3ccco3)c(=O)[nH]c2c1` (stereo not given) gave C8 TRAIL sens inactive, FLuc inhib CS inactive, Wee1 degr inh inactive, FLuc act counter inactive, PPC-1+TRAIL kill 53 and PKD1 kinase inh inactive.
COc1cc(/C=N/N=C2/C(=O)Nc3ccccc32)ccc1O was read as C8 TRAIL sens 74.2, FLuc inhib CS 94.1, Wee1 degr inh inactive, FLuc act counter inactive, PPC-1+TRAIL kill inactive and PKD1 kinase inh inactive.
`COc1cc(/C=C/c2ccc(O)cc2)cc(OC)c1` gave C8 TRAIL sens inactive, FLuc inhib CS inactive, Wee1 degr inh inactive, FLuc act counter inactive and PPC-1+TRAIL kill inactive.
Screening CCCC(=O)Nc1ccc(C(=O)n2ccc(C)n2)cc1 returned C8 TRAIL sens inactive, FLuc inhib CS inactive, Wee1 degr inh inactive, FLuc act counter inactive, PPC-1+TRAIL kill inactive and PKD1 kinase inh inactive.
For Cc1cccc(-c2cc3nc(-c4ccccc4)cc(=O)n3[nH]2)c1 the results were C8 TRAIL sens 44.
`CC(O)C(=O)NCCOCCOCCNC(=O)C(C)O` (stereo not given) gave C8 TRAIL sens inactive, FLuc inhib CS inactive, Wee1 degr inh 9.5, FLuc act counter inactive, PPC-1+TRAIL kill inactive and PKD1 kinase inh inactive.
For Cc1cccc(N(CC(=O)N2CCc3ccccc3C2)S(C)(=O)=O)c1C the results were C8 TRAIL sens inactive.
